Data as given in ChEMBL document CHEMBL1275351, “Novel spirotetracyclic zwitterionic dual H(1)/5-HT(2A) receptor antagonists for the treatment of sleep disorders” (J Med Chem, 2010).

Assays:
Rattus norvegicus [1] = test: Ex vivo displacement of [3H]ketanserin from 5HT2A receptor in Sprague-Dawley rat cerebral cortex at 1 mg/kg, po by imaging analysis; type: functional
In short: (§1)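 Rats were dosed orally (vehicle 0.5% HPMC) and brains removed 2 h later. 14 μm coronal sections were incubated with 1 nM [3H]ketanserin in 50 mM Tris-HCl with 10 mM MgCl2, pH 7.5, for 10 min at room temperature. Nonspecific binding with 10 μM mianserin. Phosphoimager read after 7 days; occupancy measured in cortex.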

[2] = biological target: 5-hydroxytryptamine receptor 2B (Homo sapiens, UniProt P41595); test: Antagonist activity at human 5HT2B receptor expressed in human SH-SY5Y cells by FLIPR assay
[3] = biological target: 5-hydroxytryptamine receptor 2A (Rattus norvegicus, UniProt P14842); test: Displacement of [3H]ketanserin from 5HT2A receptor in Sprague-Dawley rat cortical membrane by liquid scintillation counting
In short: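 Cerebral cortex membranes from male Sprague-Dawley rats (200-250 g), 50 μg/well. Incubated with 1 nM [3H]ketanserin in 50 mM Tris-HCl, 10 mM MgCl2, pH 7.4, for 1 h at 37 °C with shaking. Filtered on PEI-soaked GF/B and counted by scintillation. Nonspecific binding with 10 μM mianserin. Ki by Cheng-Prusoff; mean of two experiments in duplicate.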

[4] = Blood clearance in Sprague-Dawley rat at 1 mg/kg, iv and 3 mg/kg, po; type: ADME, organism-based; conditions: whole blood
In short: (§2)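 Male Sprague-Dawley rats, cassette dosing. Compounds were given as an iv bolus and as an oral suspension. Blood samples were taken at intervals up to 24 h, processed by protein precipitation and analysed by HPLC-MS/MS.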

[5] = Volume of distribution at steady state in Sprague-Dawley rat at 1 mg/kg, iv and 3 mg/kg, po; type: ADME, organism-based; conditions: in vivo, read-out: Vdss; in short: as §2
[6] = Half life in Sprague-Dawley rat at 1 mg/kg, iv and 3 mg/kg, po; type: ADME, organism-based; conditions: in vivo; in short: as §2
[7] = Oral bioavailability in Sprague-Dawley rat at 3 mg/kg; type: ADME, organism-based; conditions: in vivo; in short: as §2
[8] = Ratio of drug level in brain to blood in Sprague-Dawley rat at 1 mg/kg, iv and 3 mg/kg, po; type: ADME, organism-based; conditions: read-out: BBR
In short: (§3)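 Male Sprague-Dawley rats, cassette dosing, iv bolus or oral suspension. Blood and brain levels were measured by protein precipitation and HPLC-MS/MS. Brain:blood ratio was taken from AUC0-8h after oral dosing, or at 1 h after iv dosing for one compound.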

Rattus norvegicus [9] = test: Hypnotic activity in Sprague-Dawley rat assessed as non-rapid eye movement sleep at 1 mg/kg, po administered during active phase; type: functional
In short: (§4)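 Male Sprague-Dawley rats (275-300 g) carried implanted telemetric EEG/EMG transmitters and were used 3 weeks after surgery. Oral dosing (2 mL/kg) was given 6 h after lights off (CT18) in a randomized crossover versus vehicle. Recording ran for 5 h in 10 s epochs scored by FFT. n = 8, mean ± SEM; one-way ANOVA with Dunnett's test.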

Rattus norvegicus [10] = test: Hypnotic activity in Sprague-Dawley rat assessed as rapid eye movement sleep at 3 mg/kg, po administered during active phase; type: functional; in short: as §4
[11] = Cmax in Sprague-Dawley rat hypnotic model at 3 mg/kg, po administered during active phase measured after 2 hrs; type: ADME, organism-based; design: dose 3 mg/kg, route oral; conditions: in vivo
[12] = Plasma concentration at Tmax in Sprague-Dawley rat hypnotic model at 1 mg/kg, po administered during active phase; type: ADME, organism-based; design: dose 1 mg/kg, route oral
[13] = Plasma concentration at Tmax in Sprague-Dawley rat hypnotic model at 3 mg/kg, po administered during active phase; type: ADME, organism-based; design: dose 3 mg/kg, route oral
[14] = Plasma concentration at Tmax in Sprague-Dawley rat hypnotic model at 10 mg/kg, po administered during active phase; type: ADME, organism-based; design: dose 10 mg/kg, route oral
Rattus norvegicus [15] = test: Ex vivo displacement of [3H]ketanserin from 5HT2A receptor in Sprague-Dawley rat cerebral cortex at 3 mg/kg, po by imaging analysis; type: functional; in short: as §1
Rattus norvegicus [16] = test: Ex vivo displacement of [3H]ketanserin from 5HT2A receptor in Sprague-Dawley rat cerebral cortex at 10 mg/kg, po by imaging analysis; type: functional; in short: as §1
Rattus norvegicus [17] = test: Ex vivo displacement of [3H]pyrilamine from histamine H1 receptor in Sprague-Dawley rat cerebral cortex at 1 mg/kg, po by imaging analysis; type: functional
In short: (§5)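 Rats were dosed orally (vehicle 0.5% HPMC) and brains removed 2 h later. 14 μm coronal sections were incubated with 1 nM [3H]pyrilamine in 50 mM Tris-HCl, pH 7.5, for 10 min at room temperature. Nonspecific binding with 10 μM pyrilamine. Phosphoimager read after 7 days; occupancy measured in cortex.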

Rattus norvegicus [18] = test: Ex vivo displacement of [3H]pyrilamine from histamine H1 receptor in Sprague-Dawley rat cerebral cortex at 3 mg/kg, po by imaging analysis; type: functional; in short: as §5
Rattus norvegicus [19] = test: Ex vivo displacement of [3H]pyrilamine from histamine H1 receptor in Sprague-Dawley rat cerebral cortex at 10 mg/kg, po by imaging analysis; type: functional; in short: as §5
[20] = Blood clearance in Sprague-Dawley rat at 0.5 mg/kg, iv and 1 mg/kg, po; type: ADME, organism-based; conditions: whole blood; in short: as §2
[21] = Volume of distribution at steady state in Sprague-Dawley rat at 0.5 mg/kg, iv and 1 mg/kg, po; type: ADME, organism-based; conditions: in vivo, read-out: Vdss; in short: as §2
[22] = Half life in Sprague-Dawley rat at 0.5 mg/kg, iv and 1 mg/kg, po; type: ADME, organism-based; conditions: in vivo; in short: as §2
[23] = Oral bioavailability in Sprague-Dawley rat at 1 mg/kg; type: ADME, organism-based; conditions: in vivo; in short: as §2
[24] = Ratio of drug level in brain to blood in Sprague-Dawley rat at 0.5 mg/kg, iv and 1 mg/kg, po; type: ADME, organism-based; conditions: read-out: BBR; in short: as §3
[25] = Cmax in Sprague-Dawley rat hypnotic model at 1 mg/kg, po administered during active phase measured after 2 hrs; type: ADME, organism-based; design: dose 1 mg/kg, route oral; conditions: in vivo

Sequence of 5-hydroxytryptamine receptor 2A (P14842 whole entry): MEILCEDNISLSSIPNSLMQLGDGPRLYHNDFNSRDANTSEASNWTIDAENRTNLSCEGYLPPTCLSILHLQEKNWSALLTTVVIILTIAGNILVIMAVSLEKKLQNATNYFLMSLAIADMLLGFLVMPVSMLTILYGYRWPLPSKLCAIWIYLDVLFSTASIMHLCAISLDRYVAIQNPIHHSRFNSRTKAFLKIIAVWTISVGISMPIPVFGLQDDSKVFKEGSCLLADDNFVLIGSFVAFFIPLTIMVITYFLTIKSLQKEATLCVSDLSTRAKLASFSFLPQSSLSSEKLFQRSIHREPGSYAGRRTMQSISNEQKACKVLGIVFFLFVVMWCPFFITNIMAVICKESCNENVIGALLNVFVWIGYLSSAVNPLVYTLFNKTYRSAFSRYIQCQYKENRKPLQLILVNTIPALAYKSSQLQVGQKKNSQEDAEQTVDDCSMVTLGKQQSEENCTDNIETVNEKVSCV
Sequence of 5-hydroxytryptamine receptor 2B (P41595 whole entry): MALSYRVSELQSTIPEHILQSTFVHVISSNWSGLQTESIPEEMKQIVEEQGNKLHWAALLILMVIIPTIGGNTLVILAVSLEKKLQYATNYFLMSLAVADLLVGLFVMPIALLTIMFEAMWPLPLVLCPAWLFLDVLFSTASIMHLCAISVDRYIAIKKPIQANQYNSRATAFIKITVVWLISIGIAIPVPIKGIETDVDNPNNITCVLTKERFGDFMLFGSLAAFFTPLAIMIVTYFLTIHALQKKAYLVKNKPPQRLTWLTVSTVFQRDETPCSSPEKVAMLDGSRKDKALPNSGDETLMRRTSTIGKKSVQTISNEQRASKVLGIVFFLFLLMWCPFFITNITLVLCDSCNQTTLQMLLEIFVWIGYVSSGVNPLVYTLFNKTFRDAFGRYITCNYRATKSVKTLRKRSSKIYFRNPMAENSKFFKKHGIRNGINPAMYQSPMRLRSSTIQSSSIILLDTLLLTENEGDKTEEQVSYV

Ki [2] [nM]	Ki [3] [nM]	Cmax [12] [ng/mL]	Cmax [13] [ng/mL]	Cmax [14] [ng/mL]	clearance [20] [mL/min/kg]	Vd [21] [L/kg]	half-life [22] [h]	bioavailability [23] [%]	Kp [24]	SMILES	Activity (Rattus norvegicus [1]) [%]	Time (Rattus norvegicus [9]) [min]	Time (Rattus norvegicus [10]) [min]	Activity (Rattus norvegicus [15]) [%]	Activity (Rattus norvegicus [16]) [%]	Activity (Rattus norvegicus [17]) [%]	Activity (Rattus norvegicus [18]) [%]	Activity (Rattus norvegicus [19]) [%]	further results
79.4	33.1	127	417	1220	–	–	–	–	–	O=C(O)C1CN(C2CC[C@]3(Cc4ccccc4Cc4ccccc43)C2)C1 (some centres not stated)	0.9	87.4	16.1	24	47	16	45	66	clearance [4]: 9 mL/min/kg; Vd [5]: 2.1 L/kg; half-life [6]: 3.1 h; bioavailability [7]: 54%; Kp [8]: 0.1; Cmax [11]: 626 ng/mL
158	33.9	119	303	755	21	2.9	1.9	65	0.5	O=C(O)C1CCN(C2CC[C@]3(Cc4ccccc4Cc4ccccc43)C2)CC1 (some centres not stated)	0	84.7	11	5.6	18	30	35	55	Cmax [25]: 216 ng/mL
794	33.9	–	–	–	13	1.9	1.9	100	0.2	O=C(O)C1CN(C2CCC3(Cc4ccccc4Oc4ccccc43)C2)C1 (configuration not stated)	–	107.3	15.1	–	–	–	–	–	–
